≈ marks a conversion by molar mass, not a printed value. Calls of active or inactive are those of the source. No cut-off for these calls is given here.
Tests used:
[1] = tested on: Penicillium digitatum; experiment: Antimicrobial activity against Penicillium digitatum PHI-26 assessed as microbial growth inhibition after 4 days by microtiter plate assay; format: functional
Summary of the method: (§1)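 Microtiter dose–response assay, as previously described. Peptide stocks were 1 mM in 5 mM MOPS pH 7. P. digitatum conidia came from 7–10-day PDA cultures grown at 24 °C and were counted with a hematocytometer. Yeast (YPD, 30 °C) and E. coli (LB, 37 °C) were grown to stationary phase and diluted. Growth was read as OD492 in triplicate. MIC: lowest concentration with no growth after 4 days in all independent experiments, each repeated at least three times.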

[2] = tested on: Penicillium digitatum; experiment: Fungicidal activity against Penicillium digitatum PHI-26 conidia assessed as inhibition of conidia viability incubated for 16 hr by colony count assay; format: functional, organism-based
Summary of the method: (§2)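 P. digitatum conidia (10^4 mL-1) were incubated with peptide (for example 4, 16 or 64 µM) in sterile distilled water for 16 h at room temperature, in triplicate. Samples were then serially diluted and spread on peptide-free PDA to count CFU. Results are given as mean CFU mL-1 ± SD compared with a no-peptide control.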

[3] = tested on: Penicillium digitatum; experiment: Fungicidal activity against Penicillium digitatum PHI-26 conidia assessed as reduction in conidia viability at 4 uM incubated for 16 hr by colony count assay relative to untreated control; format: functional; summary of the method: as §2
[4] = tested on: Escherichia coli; experiment: Antimicrobial activity against Escherichia coli DH5[alpha] assessed as microbial growth inhibition after 4 days by microtiter plate assay; format: functional; settings: 96 h; summary of the method: as §1
[5] = Toxicity in Homo sapiens (human) RBCs assessed as hemolytic activity; format: cell-based; settings: erythrocyte
[6] = tested on: Saccharomyces cerevisiae; experiment: Antimicrobial activity against Saccharomyces cerevisiae FY1679 assessed as microbial growth inhibition after 4 days by microtiter plate assay; format: functional; settings: FY1679, 96 h; summary of the method: as §1
[7] = tested on: Penicillium digitatum; experiment: Antimicrobial activity against Penicillium digitatum PHI-26 assessed as inhibition of orange postharvest decay progression progression at 32 uM measured 7 days post fungal inoculation by orange fruit decay assay; format: functional, organism-based
Summary of the method: (§3)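 Navelina sweet oranges were wounded about 3 mm deep at four equatorial sites. Each wound received 5 µL of 10^4 conidia mL-1 of PHI-26 mixed with peptide in water, inoculated either at once or after 16 h at room temperature. There were three replicas of five fruits, held at 20 °C and 90% RH. Infected wounds were scored at 3, 5 and 7 dpi as mean % ± SD, with Tukey separation.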

[8] = tested on: Penicillium digitatum; experiment: Antimicrobial activity against Penicillium digitatum PHI-26 assessed as inhibition of orange postharvest decay progression at 32 uM by orange fruit decay assay; format: functional, organism-based; summary of the method: as §3
[9] = tested on: Penicillium digitatum; experiment: Antimicrobial activity against Penicillium digitatum PHI-26 assessed as inhibition of orange postharvest decay progression at 32 uM pre-incubated with fungal conidia for 16 hr by orange fruit decay assay; format: functional, organism-based
Summary of the method: (§4)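 Orange fruit inoculation (Navelina, Navelate or Lanelate). Each fruit was wounded about 3 mm deep at four equatorial sites. 5 µL of inoculum (10^4 conidia mL-1 with peptide in water, preincubated 16 h at room temperature) went into each wound. Peptide was tested at 32 µM, from 4 to 64 µM, or from 1 to 4 µM. Fruit was held at 20 °C and 90% RH. Infected wounds were scored at 3, 5 and 7 dpi. Three replicas of five fruits each; Tukey mean separation.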

[10] = tested on: Penicillium digitatum; experiment: Antimicrobial activity against Penicillium digitatum PHI-26 assessed as inhibition of orange postharvest decay progression progression at 4 uM pre-incubated with fungus for 16 hr measured 7 days post fungal inoculation by orange fruit decay assay; format: functional, organism-based; summary of the method: as §4
[11] = Toxicity in Homo sapiens (human) RBCs assessed as hemolytic activity at 100 uM; format: cell-based; settings: erythrocyte
[12] = tested on: Penicillium digitatum; experiment: Antimicrobial activity against Penicillium digitatum PHI-26 assessed as inhibition of orange postharvest decay progression progression at 2 uM pre-incubated with fungus for 16 hr measured 7 days post fungal inoculation by orange fruit decay assay; format: functional; summary of the method: as §4

For CC(=O)N[C@H](Cc1cnc[nH]1)C(=O)N[C@H](CCCNC(=N)N)C(=O)N[C@H](CCCCN)C(=O)N[C@H](CCCCN)C(=O)N[C@H](Cc1c[nH]c2ccccc12)C(=O)N[C@H](Cc1ccccc1)C(=O)N[C@H](Cc1c[nH]c2ccccc12)C(N)=O, the MIC [1] was “Active”.
For CC[C@H](C)[C@H](NC(=O)[C@H](CCCCN)NC(=O)[C@H](CCCCN)NC(=O)[C@H](Cc1ccccc1)NC(=O)[C@H](CC(C)C)NC(=O)[C@H](CCCCN)NC(=O)[C@@H](N)CCCCN)C(=O)N[C@@H](CC(C)C)C(=O)N[C@@H](CCCCN)C(=O)N[C@@H](Cc1ccccc1)C(=O)N[C@@H](CC(C)C)C(N)=O [KKLFKKILKFL-NH2], the inhibition [2] was “Active”, the inhibition [3] was “Active” and the MIC [4] was 4 µM (≈ 5.62 µg/mL). For the same molecule, the Activity [5] was “Toxic”, the MIC ([1]; PHI-26, 96 h) was 4 µM (≈ 5.62 µg/mL) and the MIC [6] was 16 µM (≈ 22.5 µg/mL).
In the case of CC[C@H](C)[C@H](NC(=O)CN)C(=O)NCC(=O)N[C@@H](C)C(=O)N[C@H](C(=O)N[C@@H](CC(C)C)C(=O)N[C@@H](CCCCN)C(=O)N[C@H](C(=O)N[C@@H](CC(C)C)C(=O)N[C@H](C(=O)N[C@H](C(=O)NCC(=O)N[C@@H](CC(C)C)C(=O)N1CCC[C@H]1C(=O)N[C@@H](C)C(=O)N[C@@H](CC(C)C)C(=O)N[C@H](C(=O)N[C@@H](CO)C(=O)N[C@@H](Cc1c[nH]c2ccccc12)C(=O)N[C@H](C(=O)N[C@@H](CCCCN)C(=O)N[C@@H](CCCNC(=N)N)C(=O)N[C@@H](CCCCN)C(=O)N[C@@H](CCCNC(=N)N)C(=O)N[C@@H](CCC(N)=O)C(=O)N[C@@H](CCC(N)=O)C(N)=O)[C@@H](C)CC)[C@@H](C)CC)[C@@H](C)O)[C@@H](C)O)C(C)C)C(C)C [MELITTIN], the inhibition [2] is reported as “inactive”, the inhibition [3] is reported as “inactive” and the inhibition [7] is reported as “Active”. For the same molecule, the Activity [5] was “Toxic”, the inhibition [8] was “inactive” and the MIC ([1]; PHI-26, 96 h) was 2 µM (≈ 5.69 µg/mL). The MIC [6] was 16 µM (≈ 45.5 µg/mL), the inhibition [9] was “inactive” and the inhibition [10] was “inactive”.
For CC(=O)N[C@@H](CCCNC(=N)N)C(=O)N[C@@H](CCCNC(=N)N)C(=O)N[C@@H](CCCCN)C(=O)N[C@@H](CCCCN)C(=O)N[C@@H](Cc1c[nH]c2ccccc12)C(=O)N[C@@H](Cc1ccccc1)C(=O)N[C@@H](Cc1c[nH]c2ccccc12)C(N)=O, the inhibition [2] was “Active”, the “fold change (FC)” value [3] was 2 and the MIC [4] was 8 µM (≈ 9.18 µg/mL). The Activity [11] was “Non-toxic”, the Activity [5] was “Non-toxic” and the MIC ([1]; PHI-26, 96 h) was 4 µM (≈ 4.59 µg/mL). For the same molecule, the MIC [6] was 16 µM (≈ 18.4 µg/mL), the inhibition [9] was “Active” and the inhibition [10] was “Active”.
With CC[C@H](C)[C@H](NC(C)=O)C(=O)N[C@@H](CC(C)C)C(=O)N1CCC[C@H]1C(=O)N[C@@H](Cc1c[nH]c2ccccc12)C(=O)N[C@@H](CCCCN)C(=O)N[C@@H](Cc1c[nH]c2ccccc12)C(=O)N1CCC[C@H]1C(=O)N[C@@H](Cc1c[nH]c2ccccc12)C(=O)N[C@@H](Cc1c[nH]c2ccccc12)C(=O)N1CCC[C@H]1C(=O)N[C@@H](Cc1c[nH]c2ccccc12)C(=O)N[C@@H](CCCNC(=N)N)C(=O)N[C@@H](CCCNC(=N)N)C(N)=O [Indolicidin] the inhibition [2] was “Active”, the inhibition [3] was “Active” and the inhibition [10] was “Active”.
With Ac-RKKWFW-NH2 the inhibition [2] was “Active”, the “fold change (FC)” value [3] was 2 and the MIC [4] was 32 µM. For the same molecule, the Activity [11] was “Non-toxic”, the Activity [5] was “Non-toxic” and the MIC ([1]; PHI-26, 96 h) was 4 µM. The MIC [6] was 32 µM and the inhibition [9] was “Active”.
For CC(=O)N[C@@H](Cc1cnc[nH]1)C(=O)N[C@@H](CCCNC(=N)N)C(=O)N[C@@H](CCCCN)C(=O)N[C@@H](CCCCN)C(=O)N[C@@H](Cc1c[nH]c2ccccc12)C(=O)N[C@@H](Cc1ccccc1)C(=O)N[C@@H](Cc1c[nH]c2ccccc12)C(N)=O, the inhibition [2] was “Active”, the “fold change (FC)” value [3] was 2 and the MIC [4] was 16 µM (≈ 18.1 µg/mL). For the same molecule, the Activity [11] was “Non-toxic”, the Activity [5] was “Non-toxic” and the MIC ([1]; PHI-26, 96 h) was 4 µM (≈ 4.51 µg/mL). For the same molecule, the inhibition at 2 µM [12] was greater than 50%, the MIC [6] was 16 µM (≈ 18.1 µg/mL) and the inhibition [9] was “Active”. The inhibition [10] was “Active”.
For CC(=O)N[C@H](CCCNC(=N)N)C(=O)N[C@H](CCCNC(=N)N)C(=O)N[C@H](CCCCN)C(=O)N[C@H](CCCCN)C(=O)N[C@H](Cc1c[nH]c2ccccc12)C(=O)N[C@H](Cc1ccccc1)C(=O)N[C@H](Cc1c[nH]c2ccccc12)C(N)=O, the MIC [1] was “Active”.
For CC[C@H](C)[C@H](NC(=O)[C@H](CCCCN)NC(=O)[C@H](CCCCN)NC(=O)[C@H](Cc1ccccc1)NC(=O)[C@H](CC(C)C)NC(=O)[C@H](CCCCN)NC(=O)[C@@H](N)CCCCN)C(=O)N[C@@H](CC(C)C)C(=O)N[C@@H](CCCCN)C(=O)N[C@H](C(=O)N[C@@H](CC(C)C)C(N)=O)C(C)C [KKLFKKILKVL-NH2], the inhibition [2] was “Active”, the inhibition [3] was “Active” and the MIC [4] was 4 µM (≈ 5.43 µg/mL). For the same molecule, the Activity [5] was “Toxic”, the MIC ([1]; PHI-26, 96 h) was 4 µM (≈ 5.43 µg/mL) and the MIC [6] was 16 µM (≈ 21.7 µg/mL).
In the case of Ac-RFWWFRRR-NH2, the inhibition [2] is reported as “Active”, the “fold change (FC)” value [3] is reported as 2 and the MIC [4] is reported as 8 µM. The Activity [11] was “Non-toxic”, the inhibition [8] was “Active” and the MIC ([1]; PHI-26, 96 h) was 4 µM. For the same molecule, the MIC [6] was 32 µM, the inhibition [9] was “Active” and the inhibition [10] was “Active”.

Reference: ChEMBL document CHEMBL3046112, “Comparative study of antimicrobial peptides to control citrus postharvest decay caused by Penicillium digitatum” (J Agric Food Chem, 2007)
